Where a SMILES comes first, the peptide text is derived from it.
Columns and labels:
Klebsiella pneumoniae [1] = test: Antibacterial activity against Klebsiella pneumoniae M9885 clinical isolate expressing blaKPC-2 gene by microdilution test; type: functional
In short: (§1)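 MIC by standard broth microdilution following CLSI recommendations, in Mueller Hinton broth supplemented with Ca²⁺ (20-25mg/L) and Mg²⁺ (10-12.5mg/L); peptides tested against a panel of multi-resistant clinical isolates plus ATCC reference strains.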

Enterococcus faecium [2] = test: Antibacterial activity against Enterococcus faecium PZAP95 by microdilution test; type: functional; in short: as §1
[3] = Toxicity in human RBC assessed as hemolytic activity relative to control; type: cell-based, Erythrocyte; conditions: red blood cells (RBC), read-out: Activity
In short: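 Heparinized human whole blood diluted 3x in PBS and centrifuged 10 min at 1500 rpm, repeated three times. Cells resuspended to 10% (v/v), then diluted to about 0.5% (v/v). Peptides added at various concentrations for 30 min at 37 °C. Supernatant absorbance read at 550 nm. Lysis calculated against buffer (0%) and water (100%). Readings taken in triplicate and averaged.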

[4] = test system: Staphylococcus haemolyticus; test: Antibacterial activity against Staphylococcus haemolyticus M2976 clinical isolate expressing mecA gene by microdilution test; type: functional
In short: (§2)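 MIC by standard broth microdilution following CLSI recommendations, in Mueller Hinton broth supplemented with Ca²⁺ (20-25 mg/L) and Mg²⁺ (10-12.5 mg/L); ATCC reference strains included in the panel.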

Enterococcus gallinarum [5] = test: Antibacterial activity against Enterococcus gallinarum M2685 clinical isolate expressing vanC1 and vanA gene by microdilution test; type: functional; in short: as §1
Staphylococcus aureus [6] = test: Antibacterial activity against Staphylococcus aureus M6794 clinical isolate expressing mecA gene by microdilution test; type: functional; in short: as §2
Klebsiella pneumoniae [7] = test: Antibacterial activity against Klebsiella pneumoniae PFAV3 by microdilution test; type: functional; in short: as §1
Acinetobacter sp. [8] = test: Antibacterial activity against Acinetobacter sp. M5179 clinical isolate expressing blaOXA-51 gene by microdilution test; type: functional; in short: as §1
Klebsiella pneumoniae [9] = test: Antibacterial activity against Klebsiella pneumoniae M9170 clinical isolate expressing blaOXA-GIII gene by microdilution test; type: functional; in short: as §1
Klebsiella pneumoniae [10] = test: Antibacterial activity against Klebsiella pneumoniae M7647 clinical isolate expressing blaVIM, blaCTX-M-2, blaTEM-1 and blaSHV-1 gene by microdilution test; type: functional; in short: as §1
Escherichia coli [11] = test: Antibacterial activity against Escherichia coli M9209 clinical isolate expressing blaKPC-2 gene by microdilution test; type: functional; in short: as §1
[12] = test system: Staphylococcus epidermidis; test: Antibacterial activity against Staphylococcus epidermidis M2919 clinical isolate expressing mecA gene by microdilution test; type: functional; in short: as §2
Enterococcus faecium [13] = test: Antibacterial activity against Enterococcus faecium M2664 clinical isolate expressing vanA gene by microdilution test; type: functional; in short: as §1
Pseudomonas aeruginosa [14] = test: Antibacterial activity against Pseudomonas aeruginosa M5109 clinical isolate expressing blaVIM and blaGES-1 gene by microdilution test; type: functional; in short: as §2
Staphylococcus aureus [15] = test: Antibacterial activity against Staphylococcus aureus M6820 clinical isolate expressing mecA gene by microdilution test; type: functional; in short: as §2
Enterococcus faecalis [16] = test: Antibacterial activity against Enterococcus faecalis ATCC 51299 clinical isolate expressing vanB gene by microdilution test; type: functional; in short: as §1
Acinetobacter sp. [17] = test: Antibacterial activity against Acinetobacter sp. M5277 clinical isolate expressing blaPER gene by microdilution test; type: functional; in short: as §1
Enterococcus faecalis [18] = test: Antibacterial activity against Enterococcus faecalis M4899 clinical isolate expressing vanB gene by microdilution test; type: functional; in short: as §1
[19] = test system: Staphylococcus haemolyticus; test: Antibacterial activity against Staphylococcus haemolyticus M3014 by microdilution test; type: functional; in short: as §2
Escherichia coli [20] = test: Antibacterial activity against Escherichia coli PABC11 clinical isolate expressing blaCTX-M-2 gene by microdilution test; type: functional; in short: as §1
Pseudomonas aeruginosa [21] = test: Antibacterial activity against Pseudomonas aeruginosa M7907 clinical isolate expressing blaPER gene by microdilution test; type: functional; in short: as §2
Escherichia coli [22] = test: Antibacterial activity against Escherichia coli PNEU23 clinical isolate expressing blaOXA-GIII and blaTEM-1 gene by microdilution test; type: functional; in short: as §1
Enterococcus faecalis [23] = test: Antibacterial activity against Enterococcus faecalis M6983 clinical isolate expressing vanA gene by microdilution test; type: functional; in short: as §1
Klebsiella pneumoniae [24] = test: Antibacterial activity against Klebsiella pneumoniae M9140 clinical isolate expressing blaCIT gene by microdilution test; type: functional; in short: as §1
Staphylococcus cohnii = test: Antibacterial activity against Staphylococcus cohnii M6767 clinical isolate expressing mecA gene by microdilution test; type: functional; in short: as §2
Klebsiella pneumoniae [25] = test: Antibacterial activity against Klebsiella pneumoniae M5825 clinical isolate expressing blaGES-3 and blaCTX-M-2 gene by microdilution test; type: functional; in short: as §1
Enterococcus faecium [26] = test: Antibacterial activity against Enterococcus faecium M2304 clinical isolate expressing vanA gene by microdilution test; type: functional; in short: as §1
Acinetobacter sp. [27] = test: Antibacterial activity against Acinetobacter sp. M9665 clinical isolate expressing blaOXA-51 gene by microdilution test; type: functional; in short: as §1
Enterococcus faecalis [28] = test: Antibacterial activity against Enterococcus faecalis ATCC 29212 by microdilution test; type: functional; in short: as §1
Pseudomonas aeruginosa [29] = test: Antibacterial activity against Pseudomonas aeruginosa ATCC 27853 by microdilution test; type: functional; in short: as §1
Pseudomonas aeruginosa [30] = test: Antibacterial activity against Pseudomonas aeruginosa M5200 clinical isolate expressing blaVIM and blaGES-1 gene by microdilution test; type: functional; in short: as §2
Klebsiella pneumoniae [31] = test: Antibacterial activity against Klebsiella pneumoniae M13540 clinical isolate expressing blaKPC-2 gene by microdilution test; type: functional; in short: as §1
Pseudomonas aeruginosa [32] = test: Antibacterial activity against Pseudomonas aeruginosa M7728 clinical isolate expressing blaIMP gene by microdilution test; type: functional; in short: as §2
Escherichia coli [33] = test: Antibacterial activity against Escherichia coli M7859 clinical isolate expressing blaCIT gene by microdilution test; type: functional; in short: as §1
Klebsiella pneumoniae [34] = test: Antibacterial activity against Klebsiella pneumoniae M9375 clinical isolate expressing blaCTX-M-2, blaTEM-1 and blaSHV-1 gene by microdilution test; type: functional; in short: as §1
Enterococcus gallinarum [35] = test: Antibacterial activity against Enterococcus gallinarum M2723 clinical isolate expressing vanC1 and vanA gene by microdilution test; type: functional; in short: as §1
Staphylococcus aureus [36] = test: Antibacterial activity against Staphylococcus aureus P33 clinical isolate expressing msrA gene by microdilution test; type: functional; in short: as §2
Staphylococcus aureus [37] = test: Antibacterial activity against Staphylococcus aureus M4046 clinical isolate expressing mecA gene by microdilution test; type: functional; in short: as §2
Pseudomonas aeruginosa [38] = test: Antibacterial activity against Pseudomonas aeruginosa M11005 clinical isolate expressing blaKPC-2 gene by microdilution test; type: functional; in short: as §1
Enterococcus faecium [39] = test: Antibacterial activity against Enterococcus faecium M6261 by microdilution test; type: functional; in short: as §1
Staphylococcus aureus [40] = test: Antibacterial activity against Staphylococcus aureus P28 clinical isolate expressing ermA gene by microdilution test; type: functional; in short: as §2
Klebsiella pneumoniae [41] = test: Antibacterial activity against Klebsiella pneumoniae M1803 clinical isolate expressing blaPER-2, blaCTX-M-2, blaTEM-1, blaSHV and blaOXA-9 gene by microdilution test; type: functional; in short: as §1
Acinetobacter sp. [42] = test: Antibacterial activity against Acinetobacter sp. M5282 clinical isolate expressing blaOXA-51 gene by microdilution test; type: functional; in short: as §1
Klebsiella pneumoniae [43] = test: Antibacterial activity against Klebsiella pneumoniae M9491 clinical isolate expressing blaMOX gene by microdilution test; type: functional; in short: as §1
Klebsiella pneumoniae [44] = test: Antibacterial activity against Klebsiella pneumoniae M9310 clinical isolate expressing blaCTX-M-2, blaTEM-1 and blaSHV-1 gene by microdilution test; type: functional; in short: as §1
Staphylococcus hominis = test: Antibacterial activity against Staphylococcus hominis M2973 clinical isolate expressing mecA gene by microdilution test; type: functional; in short: as §2
Enterococcus faecium [45] = test: Antibacterial activity against Enterococcus faecium M2619 clinical isolate expressing vanB gene by microdilution test; type: functional; in short: as §1
Staphylococcus aureus [46] = test: Antibacterial activity against Staphylococcus aureus ATCC 29213 by microdilution test; type: functional; in short: as §2
Acinetobacter sp. [47] = test: Antibacterial activity against Acinetobacter sp. M7489 clinical isolate expressing blaOXA-51 and blaTEM gene by microdilution test; type: functional; in short: as §1

SMILES: CC[C@H](C)[C@H](N)C(=O)N[C@@H](CC(C)C)C(=O)N[C@@H](CCCNC(=N)N)C(=O)N[C@@H](Cc1c[nH]c2ccccc12)C(=O)N1CCC[C@H]1C(=O)N[C@@H](Cc1c[nH]c2ccccc12)C(=O)N[C@@H](Cc1c[nH]c2ccccc12)C(=O)N1CCC[C@H]1C(=O)N[C@@H](Cc1c[nH]c2ccccc12)C(=O)N[C@@H](CCCNC(=N)N)C(=O)N[C@@H](CCCNC(=N)N)C(=O)N[C@@H](CCCCN)C(N)=O.Cl.Cl.Cl.Cl.Cl [OMIGANAN PENTAHYDROCHLORIDE] (H-ILRWPWWPWRRK-NH2)
- MIC90 (Klebsiella pneumoniae [1]): 256 µg/mL
- MIC90 (Enterococcus faecium [2]): 16 µg/mL
- hemolysis [3]: 10%
- MIC90 [4]: 4 µg/mL
- MIC90 (Enterococcus gallinarum [5]): 16 µg/mL
- MIC90 (Staphylococcus aureus [6]): 64 µg/mL
- MIC90 (Klebsiella pneumoniae [7]): 128 µg/mL
- MIC90 (Acinetobacter sp. [8]): 32 µg/mL
- MIC90 (Klebsiella pneumoniae [9]): 128 µg/mL
- MIC90 (Klebsiella pneumoniae [10]): 1020 µg/mL
- MIC90 (Escherichia coli [11]): 64 µg/mL
- MIC90 [12]: 8 µg/mL
- MIC90 (Enterococcus faecium [13]): 8 µg/mL
- MIC90 (Pseudomonas aeruginosa [14]): 256 µg/mL
- MIC90 (Staphylococcus aureus [15]): 128 µg/mL
- MIC90 (Enterococcus faecalis [16]): 256 µg/mL
- MIC90 (Acinetobacter sp. [17]): 32 µg/mL
- MIC90 (Enterococcus faecalis [18]): 256 µg/mL
- MIC90 [19]: 4 µg/mL
- MIC90 (Escherichia coli [20]): 64 µg/mL
- MIC90 (Pseudomonas aeruginosa [21]): 128 µg/mL
- MIC90 (Escherichia coli [22]): 32 µg/mL
- MIC90 (Enterococcus faecalis [23]): 128 µg/mL
- MIC90 (Klebsiella pneumoniae [24]): 64 µg/mL
- MIC90 (Staphylococcus cohnii): 4 µg/mL
- MIC90 (Klebsiella pneumoniae [25]): 64 µg/mL
- MIC90 (Enterococcus faecium [26]): 4 µg/mL
- MIC90 (Acinetobacter sp. [27]): 4 µg/mL
- MIC90 (Enterococcus faecalis [28]): 128 µg/mL
- MIC90 (Pseudomonas aeruginosa [29]): 256 µg/mL
- MIC90 (Pseudomonas aeruginosa [30]): 512 µg/mL
- MIC90 (Klebsiella pneumoniae [31]): 256 µg/mL
- MIC90 (Pseudomonas aeruginosa [32]): 512 µg/mL
- MIC90 (Escherichia coli [33]): 64 µg/mL
- MIC90 (Klebsiella pneumoniae [34]): 32 µg/mL
- MIC90 (Enterococcus gallinarum [35]): 16 µg/mL
- MIC90 (Staphylococcus aureus [36]): 32 µg/mL
- MIC90 (Staphylococcus aureus [37]): 32 µg/mL
- MIC90 (Pseudomonas aeruginosa [38]): 512 µg/mL
- MIC90 (Enterococcus faecium [39]): 16 µg/mL
- MIC90 (Staphylococcus aureus [40]): 32 µg/mL
- MIC90 (Klebsiella pneumoniae [41]): 1020 µg/mL
- MIC90 (Acinetobacter sp. [42]): 8 µg/mL
- MIC90 (Klebsiella pneumoniae [43]): 128 µg/mL
- MIC90 (Klebsiella pneumoniae [44]): 64 µg/mL
- MIC90 (Staphylococcus hominis): 4 µg/mL
- MIC90 (Enterococcus faecium [45]): 16 µg/mL
- MIC90 (Staphylococcus aureus [46]): 32 µg/mL
- MIC90 (Acinetobacter sp. [47]): 8 µg/mL

Reference: ChEMBL document CHEMBL3097989, “Antimicrobial activity of de novo designed cationic peptides against multi-resistant clinical isolates” (Eur J Med Chem, 2014)
